Measured values published in ChEMBL document CHEMBL3102702, “Protein kinase and HDAC inhibitors from the endophytic fungus Epicoccum nigrum” (J Nat Prod, 2014).

Legend:
[1] = target: Serine/threonine-protein kinase PLK1 (Homo sapiens, UniProt P53350); assay: Inhibition of PLK1 (unknown origin)
[2] = target: Proto-oncogene tyrosine-protein kinase Src (Homo sapiens, UniProt P12931); assay: Inhibition of SRC (unknown origin)
[3] = target: T1, Serine/threonine-protein kinase Nek2 (Homo sapiens, UniProt P51955); assay: Inhibition of NEK2 (unknown origin)
T1 sequence (P51955 whole entry): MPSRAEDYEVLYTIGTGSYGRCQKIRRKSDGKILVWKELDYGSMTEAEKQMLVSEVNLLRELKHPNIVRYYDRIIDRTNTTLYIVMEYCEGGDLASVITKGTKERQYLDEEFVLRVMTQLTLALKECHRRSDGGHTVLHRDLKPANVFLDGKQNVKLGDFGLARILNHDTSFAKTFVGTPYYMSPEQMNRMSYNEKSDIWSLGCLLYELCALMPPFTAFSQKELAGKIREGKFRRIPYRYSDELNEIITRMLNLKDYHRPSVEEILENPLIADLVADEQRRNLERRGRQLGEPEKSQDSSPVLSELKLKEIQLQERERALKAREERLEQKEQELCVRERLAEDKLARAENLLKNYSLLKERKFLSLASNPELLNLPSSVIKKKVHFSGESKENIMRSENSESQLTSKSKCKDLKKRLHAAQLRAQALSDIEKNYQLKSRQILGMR

[4] = target: ALK tyrosine kinase receptor (Homo sapiens, UniProt Q9UM73); assay: Inhibition of ALK (unknown origin)
[5] = target: T2, NUAK family SNF1-like kinase 1 (Homo sapiens, UniProt O60285); assay: Inhibition of ARK5 (unknown origin)
T2 sequence (O60285 whole entry): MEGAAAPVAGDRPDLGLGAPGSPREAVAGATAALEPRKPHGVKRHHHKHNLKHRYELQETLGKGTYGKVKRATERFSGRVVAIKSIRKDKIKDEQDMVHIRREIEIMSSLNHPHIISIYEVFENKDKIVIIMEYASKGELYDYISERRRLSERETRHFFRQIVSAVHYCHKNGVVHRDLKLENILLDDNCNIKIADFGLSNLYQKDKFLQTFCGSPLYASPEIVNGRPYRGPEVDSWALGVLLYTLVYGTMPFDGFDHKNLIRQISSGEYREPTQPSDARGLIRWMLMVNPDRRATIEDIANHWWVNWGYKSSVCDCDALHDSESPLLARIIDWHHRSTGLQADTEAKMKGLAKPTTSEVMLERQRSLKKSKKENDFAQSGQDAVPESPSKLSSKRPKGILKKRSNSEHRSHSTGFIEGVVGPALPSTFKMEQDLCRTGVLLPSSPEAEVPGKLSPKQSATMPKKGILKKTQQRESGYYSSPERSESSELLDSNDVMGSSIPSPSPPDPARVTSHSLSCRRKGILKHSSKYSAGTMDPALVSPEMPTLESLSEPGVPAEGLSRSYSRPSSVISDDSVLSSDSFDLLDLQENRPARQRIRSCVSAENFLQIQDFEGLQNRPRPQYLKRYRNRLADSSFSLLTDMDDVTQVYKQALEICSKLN

[6] = target: Dual specificity mitogen-activated protein kinase kinase 1 (Homo sapiens, UniProt Q02750); assay: Inhibition of wild type MEK1 (unknown origin)
[7] = target: Hepatocyte growth factor receptor (Homo sapiens, UniProt P08581); assay: Inhibition of wild type MET (unknown origin)
[8] = target: Serine/threonine-protein kinase N1 (Homo sapiens, UniProt Q16512); assay: Inhibition of PRK1 (unknown origin)
[9] = target: Vascular endothelial growth factor receptor 2 (Homo sapiens, UniProt P35968); assay: Inhibition of VEGFR2 (unknown origin)
[10] = target: Insulin-like growth factor 1 receptor (Homo sapiens, UniProt P08069); assay: Inhibition of IGF1R (unknown origin)
[11] = target: RAC-alpha serine/threonine-protein kinase (Homo sapiens, UniProt P31749); assay: Inhibition of AKT1 (unknown origin)
Focal adhesion kinase 1 = Focal adhesion kinase 1 (Homo sapiens, UniProt Q05397); assay: Inhibition of FAK (unknown origin)
[12] = target: Serine/threonine-protein kinase pim-1 (Homo sapiens, UniProt P11309); assay: Inhibition of PIM1 (unknown origin)
[13] = target: Serine/threonine-protein kinase Nek6 (Homo sapiens, UniProt Q9HC98); assay: Inhibition of NEK6 (unknown origin)
[14] = target: T3, Tyrosine-protein kinase receptor UFO (Homo sapiens, UniProt P30530); assay: Inhibition of AXL (unknown origin)
T3 sequence (P30530 whole entry): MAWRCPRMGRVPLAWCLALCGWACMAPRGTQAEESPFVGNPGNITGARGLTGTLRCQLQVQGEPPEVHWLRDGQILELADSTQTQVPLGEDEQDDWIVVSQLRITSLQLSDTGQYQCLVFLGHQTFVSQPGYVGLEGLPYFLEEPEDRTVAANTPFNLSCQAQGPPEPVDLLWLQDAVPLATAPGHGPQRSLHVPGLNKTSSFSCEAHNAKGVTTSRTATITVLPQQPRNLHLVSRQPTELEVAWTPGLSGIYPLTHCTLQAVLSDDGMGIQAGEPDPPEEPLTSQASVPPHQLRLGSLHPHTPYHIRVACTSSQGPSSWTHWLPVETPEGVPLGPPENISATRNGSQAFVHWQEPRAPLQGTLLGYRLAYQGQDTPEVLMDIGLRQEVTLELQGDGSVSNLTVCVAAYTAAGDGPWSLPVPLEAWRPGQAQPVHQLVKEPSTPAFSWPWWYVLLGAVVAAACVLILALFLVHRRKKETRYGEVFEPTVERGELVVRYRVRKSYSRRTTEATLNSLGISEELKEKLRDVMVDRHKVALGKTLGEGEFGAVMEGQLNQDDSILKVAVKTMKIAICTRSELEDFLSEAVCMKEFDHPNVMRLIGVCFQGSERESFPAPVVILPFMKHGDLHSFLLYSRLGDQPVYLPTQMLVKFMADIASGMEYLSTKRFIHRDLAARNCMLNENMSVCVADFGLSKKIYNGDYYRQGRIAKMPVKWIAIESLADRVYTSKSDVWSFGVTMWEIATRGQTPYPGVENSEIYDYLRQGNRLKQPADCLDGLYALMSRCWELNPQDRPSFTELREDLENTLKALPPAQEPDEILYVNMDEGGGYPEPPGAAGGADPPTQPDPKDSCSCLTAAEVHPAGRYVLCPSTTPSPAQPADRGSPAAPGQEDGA

Aurora kinase B = Aurora kinase B (Homo sapiens, UniProt Q96GD4); assay: Inhibition of aurora-B (unknown origin)
Histone deacetylase 2 = Histone deacetylase 2 (Homo sapiens, UniProt Q92769); assay: Inhibition of recombinant HDAC2 (unknown origin) using Fluor-de-Lys-SIRT1 as substrate by fluorescence assay
Histone deacetylase 11 = Histone deacetylase 11 (Homo sapiens, UniProt Q96DB2); assay: Inhibition of recombinant HDAC11 (unknown origin) using Fluor-de-Lys-SIRT1 as substrate by fluorescence assay
Raji [15] = assay: Antiproliferative activity against human Raji cells assessed as growth inhibition at 25 uM after 72 hrs; format: functional; details: read-out: GI
In short: (§1)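 RAJI and U-937 cells from ATCC, grown in RPMI 1640 with 10% heat-inactivated fetal calf serum and 1% antibiotic–antimycotic at 37 °C, humid 5% CO2. Treated 72 h; DMSO-treated cells as negative control; proliferation measured by a previously described method.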

Histone deacetylase 3 = Histone deacetylase 3 (Homo sapiens, UniProt O15379); assay: Inhibition of recombinant HDAC3 (unknown origin) using Fluor-de-Lys-SIRT1 as substrate by fluorescence assay
PBMC = assay: Cytotoxicity against PBMC (unknown origin) assessed as growth inhibition after 48 hrs; format: cell-based
In short: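 PBMCs isolated by a prior method, cultured in RPMI 1640 with 10% heat-inactivated FCS and 1% antibiotic–antimycotic at 37 °C, 5% CO2. Viability read after 48 h treatment, against DMSO-treated controls.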

Histone deacetylase 8 = Histone deacetylase 8 (Homo sapiens, UniProt Q9BY41); assay: Inhibition of recombinant HDAC8 (unknown origin) using Fluor-de-Lys-HDAC8 as substrate by fluorescence assay
Histone deacetylase = assay: Inhibition of HDAC in human K562 cell extract using Fluor-de-Lys deacetylase as substrate preincubated for 45 mins measured after 15 mins by fluorescence assay; format: protein assay
Histone deacetylase 1 = Histone deacetylase 1 (Homo sapiens, UniProt Q13547); assay: Inhibition of recombinant HDAC1 (unknown origin) using Fluor-de-Lys-SIRT1 as substrate by fluorescence assay
[16] = Antiproliferative activity against human U937 cells assessed as growth inhibition at 25 uM after 72 hrs; format: functional; details: U-937, 72 h, read-out: GI; in short: as §1
[17] = target: Polyamine deacetylase HDAC10 (Homo sapiens, UniProt Q969S8); assay: Inhibition of recombinant HDAC10 (unknown origin) using Fluor-de-Lys-SIRT1 as substrate by fluorescence assay
[18] = target: Protein deacetylase HDAC6 (Homo sapiens, UniProt Q9UBN7); assay: Inhibition of recombinant HDAC6 (unknown origin) using Fluor-de-Lys-SIRT1 as substrate by fluorescence assay
[19] = Antiproliferative activity against human U937 cells assessed as growth inhibition at 5 uM after 72 hrs; format: functional; details: U-937, 72 h, read-out: GI; in short: as §1
Raji [20] = assay: Antiproliferative activity against human Raji cells assessed as growth inhibition at 5 uM after 72 hrs; format: functional; details: read-out: GI; in short: as §1

| Compound | IC50 [1] [µM] | IC50 [2] [µM] | IC50 [3] [µM] | IC50 [4] [µM] | IC50 [5] [µM] | IC50 [6] [µM] | IC50 [7] [µM] | IC50 [8] [µM] | IC50 [9] [µM] | IC50 [10] [µM] | IC50 [11] [µM] | IC50 (Focal adhesion kinase 1) [µM] | IC50 [12] [µM] | IC50 [13] [µM] | IC50 [14] [µM] | IC50 (Aurora kinase B) [µM] | IC50 (Histone deacetylase 2) [µM] | IC50 (Histone deacetylase 11) [µM] | IC50 (Histone deacetylase 3) [µM] | Activity (PBMC) | other results |
| --- | --- | --- | --- | --- | --- | --- | --- | --- | --- | --- | --- | --- | --- | --- | --- | --- | --- | --- | --- | --- | --- |
| Cc1c(O)c(O)c(O)c(C=O)c1-c1cc2c(C=O)c(C)c(O)c(O)c2o1 | 6.31 | 0.49 | 3.78 | 0.25 | 3.77 | > 30 | 1.12 | 9 | 0.39 | 0.15 | 4.07 | 0.8 | 4.44 | 1.85 | 0.22 | 7.29 | 9.1 | 12.9 | 6.9 | Non-toxic | inhibition of growth at 25 µM (Raji [15]): 55%; IC50 (Histone deacetylase 8): 2.1 µM; IC50 (Histone deacetylase): 14.2 µM; IC50 (Histone deacetylase 1): 8.8 µM; inhibition of growth at 25 µM [16]: 30%; IC50 [17]: 8.1 µM; IC50 [18]: 6.5 µM |
| Cc1c(O)c(O)c2c(c1C=O)[C@@H]1O[C@H](O2)c2c(C)c(O)c(O)c(O)c2C1=O (racemic) | 3.18 | 0.37 | 1.83 | 0.18 | 2.51 | > 30 | 0.58 | 4.48 | 0.32 | 0.07 | 2.15 | 0.42 | 3.1 | 0.52 | 0.16 | 2.51 | 10 | 11.7 | 12.4 | Non-toxic | inhibition of growth at 5 µM [19]: 32%; IC50 (Histone deacetylase 8): 1.6 µM; IC50 (Histone deacetylase): 9.8 µM; IC50 (Histone deacetylase 1): 8.6 µM; IC50 [17]: 8.4 µM; IC50 [18]: 4.6 µM; inhibition of growth at 5 µM (Raji [20]): 50% |
| O=c1c(O)c(-c2ccc(O)c(O)c2)oc2cc(O)cc(O)c12 [QUERCETIN] | – | 0.12 | 5.73 | 3.32 | 5.09 | > 10 | 0.58 | 5.8 | – | 0.3 | 5.39 | 1.2 | – | 4.23 | 0.96 | 0.91 | – | – | – | – | – |

The next lines start with results.

| IC50 [1] [µM] | IC50 [2] [µM] | IC50 [3] [µM] | IC50 [4] [µM] | IC50 [5] [µM] | IC50 [6] [µM] | IC50 [7] [µM] | IC50 [8] [µM] | IC50 [9] [µM] | IC50 [10] [µM] | IC50 [11] [µM] | IC50 (Focal adhesion kinase 1) [µM] | IC50 [12] [µM] | IC50 [13] [µM] | IC50 [14] [µM] | IC50 (Aurora kinase B) [µM] | IC50 (Histone deacetylase 2) [µM] | IC50 (Histone deacetylase 11) [µM] | IC50 (Histone deacetylase 3) [µM] | Compound | Activity (PBMC) | other results |
| --- | --- | --- | --- | --- | --- | --- | --- | --- | --- | --- | --- | --- | --- | --- | --- | --- | --- | --- | --- | --- | --- |
| > 30 | 20 | > 30 | 9.33 | > 30 | > 30 | > 30 | > 30 | > 30 | 3.5 | > 30 | 20.6 | > 30 | > 30 | 11 | 20.6 | – | – | – | COCc1c(C)c(O)c(O)c(O)c1C=O | – | – |
| 11.8 | 3.56 | 6.55 | 5.02 | 10 | > 100 | 8.63 | 18.6 | 5.96 | 0.56 | 23.2 | 7.52 | 21.3 | 13.6 | 2.46 | 8.69 | – | – | – | Cc1c(O)c(O)c(O)c2c1COC2=O | – | – |
| > 30 | 12.6 | 11.8 | 9.76 | 29.8 | > 30 | 9.65 | > 30 | 26.4 | 2.04 | > 30 | 16.3 | > 30 | > 30 | 6.39 | 22.6 | – | – | – | COC1OC(=O)c2c(O)c(O)c(O)c(C)c21 (racemic) | – | – |
